We go through seven compounds from ChEMBL document CHEMBL3817777, “A new motif for inhibitors of geranylgeranyl diphosphate synthase” (Bioorg Med Chem, 2016).

Each structure is given as a SMILES string. Active and inactive are the calls of the source. No cut-off for these calls is given here.

The target in assay [1] is T1, Geranylgeranyl pyrophosphate synthase (Homo sapiens) (UniProt O95749).
T1 sequence (whole entry): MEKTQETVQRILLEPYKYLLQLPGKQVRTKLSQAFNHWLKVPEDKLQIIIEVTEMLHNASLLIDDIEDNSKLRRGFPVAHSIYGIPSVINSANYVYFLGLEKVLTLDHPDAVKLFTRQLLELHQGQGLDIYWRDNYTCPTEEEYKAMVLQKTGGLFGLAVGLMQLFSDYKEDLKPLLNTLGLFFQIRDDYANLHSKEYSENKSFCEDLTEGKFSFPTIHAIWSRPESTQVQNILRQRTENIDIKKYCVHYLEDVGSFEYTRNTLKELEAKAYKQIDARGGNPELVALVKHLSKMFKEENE
Put plainly: Inhibition of GGDPS in human RPMI8266 cells assessed as disruption of Rap1a geranylgeranylation after 48 hrs by immunoblot analysis. Format: cell-based. In a few lines: (§1)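 Cells were lysed in RIPA buffer (0.15 M NaCl, 1% deoxycholate, 0.1% SDS, 1% Triton X-100, 0.05 M Tris HCl) with protease and phosphatase inhibitors. Protein was quantified by BCA, and equal amounts were run on SDS-PAGE and transferred to PVDF. Blots were probed for unmodified Rap1a, a GGTase I substrate, and detected with HRP secondary antibodies and ECL.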

Assay [2] addresses T1, Geranylgeranyl pyrophosphate synthase (Homo sapiens). Nature of the assay: Inhibition of GGDPS in human RPMI8266 cells assessed as lambda light chain levels after 48 hrs by ELISA. Format: cell-based. For orientation: In an ELISA, binding on a coated surface is turned into a signal by an enzyme label.
Assay [3] is described as follows: Cytotoxicity against human RPMI8266 cells after 48 hrs by MTT assay. Type of assay: functional, cell-based. The settings on record: RPMI8266, 48 h. In a few lines:
(§2)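 Cells were plated at 2.5 ×10^4 cells/100 μL/well and exposed to compounds for 48 hrs. MTT (5 mg/mL in PBS) was then added for 4 hrs, and the product was solubilized overnight at 37 °C in 0.01 M HCl/10% SDS. Absorbance was read at 540 nm, with untreated controls set as 100% MTT activity. Each test ran in quadruplicate across three independent experiments, and EC50 is reported as mean ± standard deviation.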

Assay [4] in a line: Cytotoxicity against human MM1S cells after 48 hrs by MTT assay. The settings on record: MM1.S. Format: functional, cell-based. The method in brief:
as §2
In general terms: Formazan colour is commonly taken as a measure of viable cells.

Assay [5] in a line: Cytotoxicity against human ALMC2 cells after 48 hrs by MTT assay. Format: functional, cell-based. The settings on record: ALMC2, 48 h. In a few lines:
as §2

The target of assay [6] is T1, Geranylgeranyl pyrophosphate synthase (Homo sapiens). Nature of the assay: Inhibition of GGDPS in human RPMI8266 cells assessed as disruption of Rap1a geranylgeranylation at low concentrations after 48 hrs by immunoblot analysis. Format: cell-based. In a few lines: as §1
(In general: Immunoblotting shows a protein as a band on a membrane.)

The target is the same in assay [7]. Put plainly: Inhibition of GGDPS in human RPMI8266 cells assessed as lambda light chain levels at low concentrations after 48 hrs by ELISA. Type of assay: cell-based.
Assay [8] has the same target. Nature of the assay: Inhibition of GGDPS in human RPMI8266 cells assessed as disruption of Rap1a geranylgeranylation at 5 uM after 48 hrs by immunoblot analysis in presence of GGDP. Type of assay: cell-based. The method in brief:
as §1

Assay [9] shares this target. Nature of the assay: Inhibition of GGDPS in human RPMI8266 cells assessed as lambda light chain levels at 5 uM after 48 hrs by ELISA in presence of GGDP. Type of assay: cell-based.
Assay [10] shares this target. Nature of the assay: Inhibition of GGDPS in human RPMI8266 cells assessed as disruption of Rap1a geranylgeranylation at 5 uM after 48 hrs by immunoblot analysis in presence of mevalonate. Format: cell-based. In a few lines:
as §1

Assay [11] shares this target. Put plainly: Inhibition of GGDPS in human RPMI8266 cells assessed as lambda light chain levels at 5 uM after 48 hrs by ELISA in presence of mevalonate. Format: cell-based.
The target is the same in assay [12]. Put plainly: Inhibition of GGDPS in human RPMI8266 cells assessed as disruption of Rap1a geranylgeranylation at 1 uM after 48 hrs by immunoblot analysis in presence of GGDP. Type of assay: cell-based. In a few lines:
as §1

Assay [13] shares this target. Nature of the assay: Inhibition of GGDPS in human RPMI8266 cells assessed as lambda light chain levels at 1 uM after 48 hrs by ELISA in presence of GGDP. Format: cell-based.

Usually EC50 stands for the concentration giving half of the maximal effect. Regarding `CC(C)=CCC/C(C)=C/CC(CC=C(C)C)(P(=O)(OCC[C@@H](C)CCC=C(C)C)OCOC(=O)C(C)(C)C)P(=O)(OCOC(=O)C(C)(C)C)OCOC(=O)C(C)(C)C` (stereo partly drawn), the inhibition entry in assay [1] and in [2] was “Dose-dependent effect” throughout. Moreover, the values for the EC50 in assay [3], in assay [4] and in assay [5] were 7.3 µM, 25.3 µM and 28.2 µM, respectively.

In the case of `CC(C)=CCC/C(C)=C/CC(C/C=C(\C)CCC=C(C)C)(P(=O)(OCC[C@@H](C)CCC=C(C)C)OCOC(=O)C(C)(C)C)P(=O)(OCOC(=O)C(C)(C)C)OCOC(=O)C(C)(C)C` (stereo partly drawn), the inhibition result in assay [1] and in assay [2] was “Dose-dependent effect” throughout. For the same compound, the EC50 in assay [3] is 26.7 µM; in assay [4], 48.2 µM; in [5], greater than 100 µM.

In the case of `CC(C)=CCC/C(C)=C/CC(C)(P(=O)(OCC[C@H](C)CCC=C(C)C)OCOC(=O)C(C)(C)C)P(=O)(OCOC(=O)C(C)(C)C)OCOC(=O)C(C)(C)C` (stereo partly drawn), the inhibition result in assay [6] and in [7] was “Active” in each case.

For `CC(C)=CCC/C(C)=C/CC(P(=O)(OCC[C@@H](C)CCC=C(C)C)OCOC(=O)C(C)(C)C)P(=O)(OCOC(=O)C(C)(C)C)OCOC(=O)C(C)(C)C` (stereo partly drawn), the inhibition entry in assay [1] and in assay [2] was “Dose-dependent effect” throughout. In addition, the EC50 in assay [3] was determined as 7.1 µM; in [4], 5.7 µM; in assay [5] it was 12.6 µM.

As to `C=CCC(C/C=C(\C)CCC=C(C)C)(P(=O)(OCC[C@@H](C)CCC=C(C)C)OCOC(=O)C(C)(C)C)P(=O)(OCOC(=O)C(C)(C)C)OCOC(=O)C(C)(C)C` (stereo partly drawn), the inhibition entry in [1] and in assay [2] was “Dose-dependent effect” in each case. For the same compound, the EC50 in [3] was 8.4 µM; in [4] it was 10.7 µM; in assay [5] it was 25.4 µM.

`CC[C@H](C)C(=O)O[C@H]1C[C@@H](C)C=C2C=C[C@H](C)[C@H](CC[C@@H]3C[C@@H](O)CC(=O)O3)[C@H]21`: the inhibition result in assay [8], in assay [9], in assay [10] and in assay [11] was “inactive” throughout.

In the case of `CC(C)=CCC/C(C)=C/CC(C)(P(=O)(OCC[C@@H](C)CCC=C(C)C)OCOC(=O)C(C)(C)C)P(=O)(OCOC(=O)C(C)(C)C)OCOC(=O)C(C)(C)C` (stereo partly drawn), the inhibition entry in assay [1] and in assay [2] was “Dose-dependent effect” throughout. Moreover, the EC50 in assay [3] stood at 1.6 µM; in assay [4] it was 2.7 µM; in assay [5], 5.4 µM. In addition, the inhibition entry in assay [12] and in [13] was “inactive” throughout.
